We go through four molecules from ChEMBL document CHEMBL4396890, “Synthesis, Biological Evaluation, Structure-Activity Relationship, and Mechanism of Action Studies of Quinoline-Metronidazole Derivatives Against Experimental Visceral Leishmaniasis” (J Med Chem, 2019).

Each structure is given as a SMILES string. The source made the active and inactive calls. The calls are words filed in the database; no cut-off is given here.

The subject of one test is Leishmania donovani. Briefly: Antileishmanial activity against Leishmania donovani MHOM/IN/80/Dd8 promastigotes harboring luciferase reporter gene at 50 uM after 48 hrs by Steady-Glo luminescence assay relative to control. The format is functional.
Settings: not given
A digest of the protocol: (§1)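 Luciferase-expressing L. donovani Dd8 promastigotes were grown at 24 °C in M199 with 10% heat-inactivated FBS and G418 20 μg/mL. They were treated at varied concentrations for 24 and 48 h, and inhibition was read as relative luminescence units versus untreated control. IC50 was from dose–response; screening values are mean ± SD of at least three experiments in duplicate.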
(Reporter assays use an easily measured gene product as a stand-in for the process of interest.)
One may read the inhibition as the percentage by which the read-out fell short of the control. `Cc1ncc([N+](=O)[O-])n1CCOc1cccc(-c2cc(-c3ccccc3F)c3cc(Cl)ccc3n2)c1`: the inhibition entry is “inactive”.

`Cc1ncc([N+](=O)[O-])n1CCOc1cccc(-c2cc(-c3ccccc3)c3cc([N+](=O)[O-])ccc3n2)c1`: the inhibition result was “inactive”.

Staying with this test, now noted: MHOM/IN/80/Dd8, 48 h.
On to `Cc1ncc([N+](=O)[O-])n1CCOc1cccc(-c2cc(-c3ccccc3)c3cc(Cl)ccc3n2)c1`, for which at 50 µM the inhibition was 58.2%.

`Cc1ncc([N+](=O)[O-])n1CCOc1ccc(-c2cc(-c3ccccc3)c3ccccc3n2)cc1`: the inhibition at 50 µM is 93.2%.

A further test has as its system Leishmania donovani. As to the kind of experiment: Antileishmanial activity against Leishmania donovani MHOM/IN/80/Dd8 amastigotes harboring luciferase reporter gene infected in mouse J774 cells at 50 uM after 48 hrs by Steady-Glo luminescence assay relative to control. The format is functional. Conditions: MHOM/IN/80/Dd8, J774, 48 h. A digest of the protocol:
(§2)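 Infection of J774 macrophages with L. donovani Dd8 promastigotes at a 1:8 cell:parasite ratio. Compounds were diluted 2-fold in RPMI over 3.125–100 μM final and applied for 48 h. Amastigote inhibition was read by luciferase (RLU) or by Giemsa count of amastigotes per 100 macrophages. IC50 was from dose–response; n = 3 independent experiments done in replicate.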
Turning to `Cc1ncc([N+](=O)[O-])n1CCOc1cccc(-c2cc(-c3ccccc3)c3cc(Cl)ccc3n2)c1`, 50 µM produced 59.2% inhibition.

As to `Cc1ncc([N+](=O)[O-])n1CCOc1ccc(-c2cc(-c3ccccc3)c3ccccc3n2)cc1`, the inhibition at 50 µM worked out at 67.7%.

`Cc1ncc([N+](=O)[O-])n1CCOc1cccc(-c2cc(-c3ccccc3F)c3cc(Cl)ccc3n2)c1` returned an inhibition at 50 µM of 12.1%.

`Cc1ncc([N+](=O)[O-])n1CCOc1cccc(-c2cc(-c3ccccc3)c3cc([N+](=O)[O-])ccc3n2)c1` showed an inhibition at 50 µM of 10.4%.

A further test concerns Leishmania donovani. As to the kind of experiment: Antileishmanial activity against Leishmania donovani MHOM/IN/80/Dd8 amastigotes harboring luciferase reporter gene infected in mouse J774 cells at 25 uM after 48 hrs by Steady-Glo luminescence assay relative to control. It counts as functional.
Settings: not given
Put shortly: as §2
With `Cc1ncc([N+](=O)[O-])n1CCOc1cccc(-c2cc(-c3ccccc3F)c3cc(Cl)ccc3n2)c1`, the inhibition result was “inactive”.

Take `Cc1ncc([N+](=O)[O-])n1CCOc1cccc(-c2cc(-c3ccccc3)c3cc([N+](=O)[O-])ccc3n2)c1`: the inhibition entry is “inactive”.

Still in this test, the particulars now being: MHOM/IN/80/Dd8, J774, 48 h.
`Cc1ncc([N+](=O)[O-])n1CCOc1cccc(-c2cc(-c3ccccc3)c3cc(Cl)ccc3n2)c1` showed an inhibition at 25 µM of 38.2%.

In the case of `Cc1ncc([N+](=O)[O-])n1CCOc1ccc(-c2cc(-c3ccccc3)c3ccccc3n2)cc1`, the inhibition at 25 µM was 45.3%.

Another test has as its system Leishmania donovani. Briefly: Antileishmanial activity against Leishmania donovani MHOM/IN/80/Dd8 promastigotes harboring luciferase reporter gene at 25 uM after 48 hrs by Steady-Glo luminescence assay relative to control. The format is functional.
Settings: not given
Put shortly: as §1
Regarding `Cc1ncc([N+](=O)[O-])n1CCOc1cccc(-c2cc(-c3ccccc3F)c3cc(Cl)ccc3n2)c1`, the inhibition entry was “inactive”.

Turning to `Cc1ncc([N+](=O)[O-])n1CCOc1cccc(-c2cc(-c3ccccc3)c3cc([N+](=O)[O-])ccc3n2)c1`, the inhibition entry was “inactive”.

The test is the same for the next values; noted with them: MHOM/IN/80/Dd8, 48 h.
Molecule `Cc1ncc([N+](=O)[O-])n1CCOc1cccc(-c2cc(-c3ccccc3)c3cc(Cl)ccc3n2)c1` returned an inhibition at 25 µM of 41.2%.

The molecule `Cc1ncc([N+](=O)[O-])n1CCOc1ccc(-c2cc(-c3ccccc3)c3ccccc3n2)cc1` showed an inhibition at 25 µM of 78.2%.
